Among the data in ChEMBL document CHEMBL2062473, “Laurene-type sesquiterpenes from the Red Sea red alga Laurencia obtusa as potential antitumor-antimicrobial agents” (2012) are Activity and MIC values, retold here.

In brackets after ≈: the same amount, converted by molar mass. Activity calls are given as the source filed them. The calls are words filed in the database; no cut-off is given here.

A short description of assay [1]: Cytotoxicity against mouse EAC at 25 to 100 uM after 2 hrs by trypan blue staining based hemocytometer analysis. The class given is functional, Ehrlich. In short, it runs like this: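 Ehrlich ascites cells were aspirated aseptically from a donor animal's peritoneal fluid and kept in RPMI 1640 with 10% FBS. Cells were exposed to compounds at three levels (100, 50, 25) prepared in DMSO/RPMI-1640 for 2 h at 37 C in humidified 5% CO2. Viability was scored by trypan blue exclusion on a hemocytometer; untreated control viability exceeded 95%.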

The test system of a further assay is Staphylococcus aureus. Description: Antibacterial activity against Staphylococcus aureus ATCC 29213 by two fold serial dilution technique. The format is functional. In short, it runs like this:
(§1)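 Compounds first screened by disk diffusion. Those giving inhibition zones above 15 mm were then tested for bacteriostatic MIC by two-fold serial dilution.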

Another assay deals with Candida albicans. In words: Antifungal activity against Candida albicans after 48 hrs by microtiter broth dilution method. The format is functional. In short, it runs like this:
(§2)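 Fungi were grown 24 h at 37 C under 5% CO2 in YPD (1% yeast, 2% peptone, 2% dextrose), then diluted 1:100 in saline and 1:100 in YPD to about 1000 CFU per inoculum. Inocula were added to two-fold serial dilutions in 96-well broth, with drug-free growth and sterility controls. Plates were incubated 48 h at 37 C under 5% CO2. MIC was the lowest concentration without visible turbidity.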
A general note: Dilution methods test growth across graded concentrations, often in twofold steps.

In the next assay the test system is Bacillus subtilis. Description: Antibacterial activity against Bacillus subtilis ATCC 6633 by two fold serial dilution technique. The format is functional. The procedure, abridged:
as §1

For another assay, the system named is Pseudomonas aeruginosa. Description: Antibacterial activity against Pseudomonas aeruginosa ATCC […] by two fold serial dilution technique. The format is functional, organism-based. In short, it runs like this: as §1
For another assay, the system named is Aspergillus fumigatus. Description: Antifungal activity against wild type Aspergillus fumigatus Af293 after 48 hrs by microtiter broth dilution method. The format is functional. The settings on record: Af293, 48 h. The procedure, abridged:
as §2

In general, MIC refers to the lowest concentration found to suppress growth. Consider `CC1=C(C)[C@@](C)(C2=CCC(CO)=CC2)CC1`, for which, in assay [1], the Activity is 79.9%. For the same molecule, the MIC with Staphylococcus aureus was 31 µg/mL (≈ 142 µM); in the assay with Candida albicans it was 120 µg/mL (≈ 550 µM); in the assay with Bacillus subtilis, 39 µg/mL (≈ 179 µM); with Aspergillus fumigatus, 200 µg/mL (≈ 916 µM). Moreover, the MIC result in the assay with Pseudomonas aeruginosa is “inactive”.
Turning to `CC(=O)N1CCN(c2ccc(OCC3COC(Cn4ccnc4)(c4ccc(Cl)cc4Cl)O3)cc2)CC1` (centres undefined) [KETOCONAZOLE], the MIC in the assay on Candida albicans and in the assay with Aspergillus fumigatus was 40 µg/mL (≈ 75.3 µM) throughout.
Consider `CC1=C(C)[C@@](C)(c2ccc(CO)cc2)CC1`, for which the MIC came out at 52 µg/mL (≈ 240 µM) in the assay on Staphylococcus aureus, 2000 µg/mL (≈ 9250 µM) against Candida albicans, 46 µg/mL (≈ 213 µM) in the assay with Bacillus subtilis and 2000 µg/mL (≈ 9250 µM) against Aspergillus fumigatus. The MIC result in the assay with Pseudomonas aeruginosa is “inactive”.
The molecule `CC1=C(C)[C@@](C)(c2ccc(C=O)cc2)CC1` [ISOLAURELDEHYDE] yielded an Activity in assay [1] of 83.1%. Moreover, the MIC came to 27 µg/mL (≈ 126 µM) in the assay on Staphylococcus aureus, 70 µg/mL (≈ 327 µM) in the assay on Candida albicans, 35 µg/mL (≈ 163 µM) against Bacillus subtilis and 100 µg/mL (≈ 467 µM) with Aspergillus fumigatus. Besides, the MIC result in the assay with Pseudomonas aeruginosa is “inactive”.
